Results published in ChEMBL document CHEMBL3352277, “Click approach to the discovery of 1,2,3-triazolylsalicylamides as potent Aurora kinase inhibitors” (Bioorg Med Chem, 2014).
Active and inactive are the calls of the source. No cut-off for these calls is given here.

Assays:
[1] = biological target: T1, Aurora kinase A (Homo sapiens) (UniProt O14965); experiment: Inhibition of Aurora A (unknown origin) at 10 uM using [33P]-ATP and 10 uM ATP after 2 hrs
T1 sequence (whole entry): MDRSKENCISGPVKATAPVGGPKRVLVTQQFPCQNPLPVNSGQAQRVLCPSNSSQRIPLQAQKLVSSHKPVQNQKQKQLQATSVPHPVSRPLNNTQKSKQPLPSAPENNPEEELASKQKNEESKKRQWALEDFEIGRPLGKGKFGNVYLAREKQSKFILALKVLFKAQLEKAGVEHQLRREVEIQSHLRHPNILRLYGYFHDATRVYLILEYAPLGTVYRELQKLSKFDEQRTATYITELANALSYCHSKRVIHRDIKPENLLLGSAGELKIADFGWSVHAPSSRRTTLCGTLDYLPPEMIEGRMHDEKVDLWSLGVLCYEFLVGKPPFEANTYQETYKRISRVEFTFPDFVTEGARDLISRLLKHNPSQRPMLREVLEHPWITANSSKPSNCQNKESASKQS

Aurora kinase B [2] = biological target: T2, Aurora kinase B (Homo sapiens, UniProt Q96GD4); experiment: Inhibition of Aurora B (unknown origin) at 10 uM using [33P]-ATP and 10 uM ATP after 2 hrs
T2 sequence (Q96GD4 whole entry): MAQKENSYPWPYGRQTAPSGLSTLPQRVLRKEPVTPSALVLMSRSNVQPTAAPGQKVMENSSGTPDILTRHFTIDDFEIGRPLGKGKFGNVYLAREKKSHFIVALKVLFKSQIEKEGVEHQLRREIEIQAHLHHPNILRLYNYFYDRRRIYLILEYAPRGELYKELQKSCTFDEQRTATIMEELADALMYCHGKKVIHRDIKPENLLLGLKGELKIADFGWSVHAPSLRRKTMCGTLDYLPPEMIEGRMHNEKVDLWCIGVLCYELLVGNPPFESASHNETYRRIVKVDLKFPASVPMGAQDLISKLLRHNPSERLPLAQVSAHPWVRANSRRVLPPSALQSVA

Aurora kinase A = biological target: T3, Aurora kinase A (Homo sapiens, UniProt O14965); experiment: Inhibition of Aurora A (unknown origin) using [33P]-ATP and 10 uM ATP after 2 hrs
T3 sequence (O14965 whole entry): T1 sequence (whole entry)

Aurora kinase B [3] = biological target: T2, Aurora kinase B; experiment: Inhibition of Aurora B (unknown origin) using [33P]-ATP and 10 uM ATP after 2 hrs
[4] = biological target: Glycogen synthase kinase-3 beta (Homo sapiens) (UniProt P49841); experiment: Inhibition of GSK3beta (unknown origin) at 10 uM
Chain of Glycogen synthase kinase-3 beta (Homo sapiens) (P49841 whole entry, looked up): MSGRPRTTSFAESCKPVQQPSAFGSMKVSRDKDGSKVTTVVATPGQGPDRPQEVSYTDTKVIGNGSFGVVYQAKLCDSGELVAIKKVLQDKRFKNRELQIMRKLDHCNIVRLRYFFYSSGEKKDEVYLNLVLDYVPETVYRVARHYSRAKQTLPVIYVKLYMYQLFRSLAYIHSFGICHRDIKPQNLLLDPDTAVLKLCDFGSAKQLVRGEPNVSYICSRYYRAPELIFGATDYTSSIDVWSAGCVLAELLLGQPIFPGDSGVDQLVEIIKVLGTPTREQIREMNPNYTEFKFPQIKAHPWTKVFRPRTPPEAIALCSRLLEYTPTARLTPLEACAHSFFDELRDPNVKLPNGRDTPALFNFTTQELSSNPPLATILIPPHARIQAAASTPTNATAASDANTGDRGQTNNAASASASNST
Method in brief: (§1)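 Single 10 µM concentration against a 40-kinase panel on the radiometric HotSpot platform. Kinase and substrate were added before ³³P-ATP started the reaction, which ran 2 h at room temperature.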

[5] = tested on: Epidermal growth factor receptor (Homo sapiens), P00533 [L858R]; experiment: Inhibition of EGFR L858R mutant (unknown origin) at 10 uM; format: protein assay; method in brief: as §1
Chain of Epidermal growth factor receptor (Homo sapiens), P00533 [L858R] (P00533 whole entry L858R): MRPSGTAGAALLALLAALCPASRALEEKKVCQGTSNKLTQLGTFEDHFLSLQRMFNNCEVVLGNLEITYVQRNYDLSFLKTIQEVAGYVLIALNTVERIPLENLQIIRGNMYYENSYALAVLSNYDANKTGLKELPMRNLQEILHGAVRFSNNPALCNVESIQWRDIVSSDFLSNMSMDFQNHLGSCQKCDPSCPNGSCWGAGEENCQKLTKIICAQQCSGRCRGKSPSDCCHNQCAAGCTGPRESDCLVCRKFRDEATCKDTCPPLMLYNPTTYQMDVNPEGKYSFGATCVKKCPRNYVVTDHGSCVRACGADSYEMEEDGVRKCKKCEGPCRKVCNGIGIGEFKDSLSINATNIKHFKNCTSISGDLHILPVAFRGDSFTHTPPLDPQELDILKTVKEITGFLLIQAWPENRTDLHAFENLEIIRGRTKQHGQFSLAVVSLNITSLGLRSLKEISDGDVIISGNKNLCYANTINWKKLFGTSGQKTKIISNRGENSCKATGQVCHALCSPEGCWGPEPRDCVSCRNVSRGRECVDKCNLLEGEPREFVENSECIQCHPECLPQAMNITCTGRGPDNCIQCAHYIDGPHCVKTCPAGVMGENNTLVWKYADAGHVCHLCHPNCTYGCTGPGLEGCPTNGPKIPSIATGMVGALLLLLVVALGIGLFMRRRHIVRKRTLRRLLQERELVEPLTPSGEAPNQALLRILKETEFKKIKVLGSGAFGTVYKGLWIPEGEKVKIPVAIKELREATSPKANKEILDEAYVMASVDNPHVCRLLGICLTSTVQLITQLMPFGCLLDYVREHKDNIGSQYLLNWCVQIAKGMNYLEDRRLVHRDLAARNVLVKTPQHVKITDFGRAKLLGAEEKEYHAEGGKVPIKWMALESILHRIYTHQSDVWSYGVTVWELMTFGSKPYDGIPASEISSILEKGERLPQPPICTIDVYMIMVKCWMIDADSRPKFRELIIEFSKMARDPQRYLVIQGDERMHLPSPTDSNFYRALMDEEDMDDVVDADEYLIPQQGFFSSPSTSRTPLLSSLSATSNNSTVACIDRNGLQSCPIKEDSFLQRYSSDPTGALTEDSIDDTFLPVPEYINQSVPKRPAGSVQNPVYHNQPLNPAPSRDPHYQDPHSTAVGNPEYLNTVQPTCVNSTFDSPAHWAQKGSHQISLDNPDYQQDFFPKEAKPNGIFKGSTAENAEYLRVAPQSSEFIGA

[6] = biological target: T1, Aurora kinase A (Homo sapiens); experiment: Inhibition of Aurora A (unknown origin) at 10 uM
[7] = biological target: Serine/threonine-protein kinase pim-1 (Homo sapiens) (UniProt P11309); experiment: Inhibition of […] (unknown origin) at 10 uM; method in brief: as §1
Chain of Serine/threonine-protein kinase pim-1 (Homo sapiens) (P11309 whole entry, looked up): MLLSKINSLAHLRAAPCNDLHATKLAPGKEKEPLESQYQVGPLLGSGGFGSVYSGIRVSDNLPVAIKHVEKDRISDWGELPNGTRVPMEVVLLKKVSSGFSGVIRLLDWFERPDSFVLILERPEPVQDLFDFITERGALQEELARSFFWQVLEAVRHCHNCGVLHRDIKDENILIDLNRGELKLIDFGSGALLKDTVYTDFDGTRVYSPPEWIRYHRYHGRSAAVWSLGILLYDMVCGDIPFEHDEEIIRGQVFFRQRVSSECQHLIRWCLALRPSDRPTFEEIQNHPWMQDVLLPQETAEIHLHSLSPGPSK

| SMILES | inhibition [1] [%] | inhibition (Aurora kinase B [2]) [%] | IC50 (Aurora kinase A) [nM] | IC50 (Aurora kinase B [3]) [nM] | inhibition [4] | inhibition [5] | inhibition [6] [%] | inhibition [7] |
| --- | --- | --- | --- | --- | --- | --- | --- | --- |
| COc1cccc(NC(=O)c2cc(-n3cc(-c4cc(OC)cc(OC)c4)nn3)ccc2O)c1 | 83.3 | 50.3 | – | – | – | – | – | – |
| COC(=O)c1cccc(NC(=O)c2cc(-n3cc(-c4cc(OC)cc(OC)c4)nn3)ccc2O)c1 | 90.2 | 71.3 | 370 | 3580 | – | – | – | – |
| COc1cc(OC)cc(-c2cn(-c3ccc(O)c(C(=O)Nc4cccc(C(F)(F)F)c4)c3)nn2)c1 | – | – | – | – | Active | Active | 74.5 | Active |
| COC(=O)c1cccc(-c2cn(-c3ccc(O)c(C(=O)Nc4cccc(C(F)(F)F)c4)c3)nn2)c1 | 90.5 | 57.3 | 1820 | 63200 | – | – | – | – |
